From ChEMBL document CHEMBL5247575 (J Med Chem, 2018)

How the values were obtained:
Acinetobacter baumannii [1] = assay: Synergistic antibacterial activity against ADC deleted Acinetobacter baumannii assessed as cefepime MIC at 8 ug/ml by broth microdilution method; type: functional; settings: dose 8 µg/ml
Klebsiella pneumoniae [2] = assay: Synergistic antibacterial activity against Klebsiella pneumoniae 935/1884 producing KPC-3 assessed as cefepime MIC at 8 ug/ml by broth microdilution method; type: functional; settings: dose 8 µg/ml
Escherichia coli [3] = assay: Synergistic antibacterial activity against Escherichia coli DH10B transfected with pBR322-catI-KPC-2 assessed as cefepime MIC at 8 ug/ml by broth microdilution method; type: functional; settings: dose 8 µg/ml
Method in brief: (§1)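 Broth microdilution per CLSI guidelines, using custom frozen panels. […] Each partner drug was also tested alone. MICs were run in triplicate and the modal value is reported.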

Klebsiella pneumoniae [4] = assay: Synergistic antibacterial activity against Klebsiella pneumoniae 1354/2241 producing KPC-3 assessed as cefepime MIC at 4 ug/ml by broth microdilution method; type: functional; settings: dose 4 µg/ml; method in brief: as §1
Acinetobacter baumannii [5] = assay: Synergistic antibacterial activity against ADC deleted Acinetobacter baumannii transfected with pWH1266 producing OXA-24/40 assessed as meropenem MIC at 4 ug/ml by broth microdilution method; type: functional; settings: dose 4 µg/ml
Escherichia coli [6] = assay: Synergistic antibacterial activity against Escherichia coli DH10B transfected with pBC SK (-) KPC-2 assessed as cefepime MIC at 8 ug/ml by broth microdilution method; type: functional; settings: dose 8 µg/ml
Acinetobacter baumannii [7] = assay: Synergistic antibacterial activity against Acinetobacter baumannii PR474 producing OXA-23/24/40 assessed as cefepime MIC at 8 ug/ml by broth microdilution method; type: functional; settings: dose 8 µg/ml
Klebsiella pneumoniae [8] = assay: Synergistic antibacterial activity against Klebsiella pneumoniae 977/1916 producing KPC-3 assessed as meropenem MIC at 4 ug/ml by broth microdilution method; type: functional; settings: dose 4 µg/ml
Acinetobacter baumannii [9] = assay: Synergistic antibacterial activity against Acinetobacter baumannii PR448 producing OXA-23 assessed as meropenem MIC at 4 ug/ml by broth microdilution method; type: functional; settings: dose 4 µg/ml
Klebsiella pneumoniae [10] = assay: Synergistic antibacterial activity against Klebsiella pneumoniae CAV 1543 producing OXA-48 assessed as cefepime MIC at 8 ug/ml by broth microdilution method; type: functional; settings: dose 8 µg/ml
Bacteria [11] = assay: Inhibition of bacteria KPC-2 assessed as second order rate constant K2/K using nitrocefin as substrate
Method in brief: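 Steady-state kinetics, 10 mM phosphate-buffered saline pH 7.4. Progress curves recorded with fixed enzyme and nitrocefin and increasing nM inhibitor. Each curve fitted to a time-course equation to give k_obs. k2/K derived from these and corrected for nitrocefin concentration relative to its Km.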

Klebsiella pneumoniae [12] = assay: Synergistic antibacterial activity against Klebsiella pneumoniae NY BS producing OXA-232 assessed as cefepime MIC at 8 ug/ml by broth microdilution method; type: functional; settings: dose 8 µg/ml
Bacteria [13] = assay: Inhibition of bacteria KPC-2 assessed as half life using nitrocefin as substrate
Acinetobacter baumannii [14] = assay: Synergistic antibacterial activity against Acinetobacter baumannii PR408 producing OXA-24/40 assessed as cefepime MIC at 4 ug/ml by broth microdilution method; type: functional; settings: dose 4 µg/ml
Escherichia coli [15] = assay: Synergistic antibacterial activity against Escherichia coli DH10B transfected with pBC SK (-) PDC-3 assessed as meropenem MIC at 8 ug/ml by broth microdilution method; type: functional; settings: dose 8 µg/ml; method in brief: as §1
Klebsiella pneumoniae [16] = assay: Synergistic antibacterial activity against Klebsiella pneumoniae 901/1860 producing KPC-3 assessed as cefepime MIC at 8 ug/ml by broth microdilution method; type: functional; settings: dose 8 µg/ml
Klebsiella pneumoniae [17] = assay: Synergistic antibacterial activity against Klebsiella pneumoniae 935/1884 producing KPC-3 assessed as meropenem MIC at 4 ug/ml by broth microdilution method; type: functional; settings: dose 4 µg/ml
Klebsiella pneumoniae [18] = assay: Synergistic antibacterial activity against Klebsiella pneumoniae 729/1679 producing KPC-3 assessed as meropenem MIC at 4 ug/ml by broth microdilution method; type: functional; settings: dose 4 µg/ml; method in brief: as §1
Acinetobacter baumannii [19] = assay: Synergistic antibacterial activity against Acinetobacter baumannii PR319 producing OXA-23/24/40 assessed as meropenem MIC at 4 ug/ml by broth microdilution method; type: functional; settings: dose 4 µg/ml
Klebsiella pneumoniae [20] = assay: Synergistic antibacterial activity against Klebsiella pneumoniae 1398/2291 producing KPC-3 assessed as cefepime MIC at 4 ug/ml by broth microdilution method; type: functional; settings: dose 4 µg/ml; method in brief: as §1
Klebsiella pneumoniae [21] = assay: Synergistic antibacterial activity against Klebsiella pneumoniae 935/1884 producing KPC-3 assessed as cefepime MIC at 4 ug/ml by broth microdilution method; type: functional; settings: dose 4 µg/ml
Escherichia coli [22] = assay: Synergistic antibacterial activity against Escherichia coli DH10B transfected with pBC SK (-) KPC-2 assessed as meropenem MIC at 8 ug/ml by broth microdilution method; type: functional; settings: dose 8 µg/ml
Klebsiella pneumoniae [23] = assay: Synergistic antibacterial activity against Klebsiella pneumoniae 935/1884 producing KPC-3 assessed as meropenem MIC at 8 ug/ml by broth microdilution method; type: functional; settings: dose 8 µg/ml
Klebsiella pneumoniae [24] = assay: Synergistic antibacterial activity against Klebsiella pneumoniae 440/1360 producing KPC-2 assessed as cefepime MIC at 4 ug/ml by broth microdilution method; type: functional; settings: dose 4 µg/ml; method in brief: as §1
Klebsiella pneumoniae [25] = assay: Synergistic antibacterial activity against Klebsiella pneumoniae 1084/1957 producing KPC-3 assessed as cefepime MIC at 8 ug/ml by broth microdilution method; type: functional; settings: dose 8 µg/ml; method in brief: as §1
Acinetobacter baumannii [26] = assay: Synergistic antibacterial activity against ADC deleted Acinetobacter baumannii transfected with pWH1266 OXA-23 assessed as cefepime MIC at 8 ug/ml by broth microdilution method; type: functional; settings: dose 8 µg/ml
Acinetobacter baumannii [27] = assay: Synergistic antibacterial activity against Acinetobacter baumannii PR319 producing OXA-23/24/40 assessed as cefepime MIC at 8 ug/ml by broth microdilution method; type: functional; settings: dose 8 µg/ml
Pseudomonas aeruginosa [28] = assay: Synergistic antibacterial activity against Pseudomonas aeruginosa 715 assessed as meropenem MIC at 4 ug/ml by broth microdilution method; type: functional; settings: dose 4 µg/ml
Pseudomonas aeruginosa [29] = assay: Synergistic antibacterial activity against Pseudomonas aeruginosa 839 assessed as cefepime MIC at 4 ug/ml by broth microdilution method; type: functional; settings: dose 4 µg/ml
Klebsiella pneumoniae [30] = assay: Synergistic antibacterial activity against Klebsiella pneumoniae 1108/1989 producing KPC-3 assessed as meropenem MIC at 4 ug/ml by broth microdilution method; type: functional; settings: dose 4 µg/ml; method in brief: as §1
Bacteria [31] = assay: Inhibition of bacteria PDC-3 assessed as half life using nitrocefin as substrate
Pseudomonas aeruginosa [32] = assay: Synergistic antibacterial activity against Pseudomonas aeruginosa 776 assessed as meropenem MIC at 8 ug/ml by broth microdilution method; type: functional; settings: dose 8 µg/ml
Klebsiella pneumoniae [33] = assay: Synergistic antibacterial activity against Klebsiella pneumoniae jefferson 1775 producing OXA-48 assessed as meropenem MIC at 4 ug/ml by broth microdilution method; type: functional; settings: dose 4 µg/ml
Escherichia coli [34] = assay: Synergistic antibacterial activity against Escherichia coli DH10B transfected with pBC SK (-) KPC-2 assessed as cefepime MIC at 4 ug/ml by broth microdilution method; type: functional; settings: dose 4 µg/ml
Escherichia coli [35] = assay: Synergistic antibacterial activity against Escherichia coli DH10B transfected with pBR322-catI-KPC-2 assessed as meropenem MIC at 4 ug/ml by broth microdilution method; type: functional; settings: dose 4 µg/ml; method in brief: as §1
Klebsiella pneumoniae [36] = assay: Synergistic antibacterial activity against Klebsiella pneumoniae 972/1910 producing KPC-3 assessed as meropenem MIC at 4 ug/ml by broth microdilution method; type: functional; settings: dose 4 µg/ml
Acinetobacter baumannii [37] = assay: Synergistic antibacterial activity against Acinetobacter baumannii PR359 producing OXA-23 assessed as meropenem MIC at 4 ug/ml by broth microdilution method; type: functional; settings: dose 4 µg/ml
Acinetobacter baumannii [38] = assay: Synergistic antibacterial activity against Acinetobacter baumannii PR363 producing OXA-23 assessed as meropenem MIC at 4 ug/ml by broth microdilution method; type: functional; settings: dose 4 µg/ml
[39] = Inhibition of bacteria ADC-7 assessed as apparent inhibition constant using nitrocefin as substrate

Row | SMILES | MIC (Acinetobacter baumannii [1]) [µg/mL] | MIC (Klebsiella pneumoniae [2]) [µg/mL] | MIC (Escherichia coli [3]) [µg/mL] | MIC (Klebsiella pneumoniae [4]) [µg/mL] | MIC (Acinetobacter baumannii [5]) [µg/mL] | MIC (Escherichia coli [6]) [µg/mL] | MIC (Acinetobacter baumannii [7]) [µg/mL] | MIC (Klebsiella pneumoniae [8]) [µg/mL] | MIC (Acinetobacter baumannii [9]) [µg/mL] | MIC (Klebsiella pneumoniae [10]) [µg/mL] | MIC (Klebsiella pneumoniae [12]) [µg/mL] | T1/2 (Bacteria [13]) [min] | MIC (Acinetobacter baumannii [14]) [µg/mL] | MIC (Escherichia coli [15]) [µg/mL] | MIC (Klebsiella pneumoniae [16]) [µg/mL] | MIC (Klebsiella pneumoniae [17]) [µg/mL] | MIC (Klebsiella pneumoniae [18]) [µg/mL] | MIC (Acinetobacter baumannii [19]) [µg/mL] | MIC (Klebsiella pneumoniae [20]) [µg/mL] | MIC (Klebsiella pneumoniae [21]) [µg/mL] | also measured
1 | N#C[C@@H]1CC[C@@H]2CN1C(=O)N2OS(=O)(=O)[O-].[Na+] | 0.5 | ≤ 0.12 | ≤ 0.12 | ≤ 0.12 | > 16 | ≤ 0.12 | 8 | ≤ 0.12 | 2 | 0.25 | 1 | 26 | 8 | ≤ 0.12 | ≤ 0.12 | ≤ 0.12 | ≤ 0.12 | 16 | ≤ 0.12 | 0.25 | K (Bacteria [11]): 2.4 10^5/M/s; MIC (Escherichia coli [22]): ≤ 0.12 µg/mL; MIC (Klebsiella pneumoniae [23]): ≤ 0.12 µg/mL; MIC (Klebsiella pneumoniae [24]): 0.5 µg/mL; MIC (Klebsiella pneumoniae [25]): ≤ 0.12 µg/mL; MIC (Acinetobacter baumannii [26]): 2 µg/mL; MIC (Acinetobacter baumannii [27]): > 16 µg/mL; MIC (Pseudomonas aeruginosa [28]): 16 µg/mL; MIC (Pseudomonas aeruginosa [29]): 8 µg/mL; MIC (Klebsiella pneumoniae [30]): ≤ 0.12 µg/mL; T1/2 (Bacteria [31]): 4.1 min; MIC (Pseudomonas aeruginosa [32]): > 16 µg/mL; MIC (Klebsiella pneumoniae [33]): ≤ 0.12 µg/mL; MIC (Escherichia coli [34]): ≤ 0.12 µg/mL; MIC (Escherichia coli [35]): ≤ 0.12 µg/mL; MIC (Klebsiella pneumoniae [36]): ≤ 0.12 µg/mL; MIC (Acinetobacter baumannii [37]): 4 µg/mL; MIC (Acinetobacter baumannii [38]): 4 µg/mL
2 | O=C(NNC(=O)[C@@H]1CC[C@@H]2CN1C(=O)N2OS(=O)(=O)O)[C@@H]1CCNC1 | 0.5 | ≤ 0.12 | ≤ 0.12 | ≤ 0.12 | > 16 | ≤ 0.12 | 8 | ≤ 0.12 | > 16 | ≤ 0.12 | ≤ 0.12 | 33 | 16 | ≤ 0.12 | ≤ 0.12 | ≤ 0.12 | 0.25 | > 16 | ≤ 0.12 | ≤ 0.12 | Ki [39]: 3.7 µM; MIC (Escherichia coli [22]): ≤ 0.12 µg/mL; MIC (Klebsiella pneumoniae [23]): ≤ 0.12 µg/mL; MIC (Klebsiella pneumoniae [24]): ≤ 0.12 µg/mL; MIC (Klebsiella pneumoniae [25]): ≤ 0.12 µg/mL; MIC (Acinetobacter baumannii [26]): 16 µg/mL; MIC (Acinetobacter baumannii [27]): > 16 µg/mL; MIC (Pseudomonas aeruginosa [29]): ≤ 0.12 µg/mL; MIC (Klebsiella pneumoniae [30]): ≤ 0.12 µg/mL; T1/2 (Bacteria [31]): 2.9 min; MIC (Pseudomonas aeruginosa [32]): 16 µg/mL; MIC (Klebsiella pneumoniae [33]): ≤ 0.12 µg/mL; MIC (Escherichia coli [34]): ≤ 0.12 µg/mL; MIC (Escherichia coli [35]): ≤ 0.12 µg/mL; MIC (Klebsiella pneumoniae [36]): ≤ 0.12 µg/mL; MIC (Acinetobacter baumannii [37]): > 16 µg/mL; MIC (Acinetobacter baumannii [38]): > 16 µg/mL
